Experimental data reported in PubChem BioAssay AID504338 (NMMLSC, 2011).
Unmarked numbers belong to inactive results. Active and inactive are the calls of the source.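 Rule for the calls: active = GFP response vs DMSO above 150% with enough events counted; inconclusive = fewer than 70 events counted for a yeast strain; inactive = the rest.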

Assay: yeast TOR reporter LAP4-GFP retest – cell-based, third cherry pick, flow cytometry, confirmation (AID 504338);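 note: ratio to plate DMSO wells so 100% equals DMSO level rather than 0%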
Details: S. cerevisiae LAP4-GFP strain, 3 h, at 10 µM, stronger effect = higher value
Procedure, shortened: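 Assay system – yeast LAP4-GFP strain · Buffer or medium – synthetic complete medium · Times – compound exposure for 3 h at 30 °C · Technique – flow cytometric GFP fluorescence · Evaluation – median GFP fluorescence as percent of plate DMSO-well average · Benchmarks – rapamycin 400 ng/mL as positive control, DMSO wells as reference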

Structure (SMILES) | GFP response vs DMSO
CSc1nc(Nc2ccc(Cl)cc2)c(C#N)c(=O)[nH]1 | 106%
Cc1ccc(Nc2nc(N)[nH]c(=O)c2N=O)cc1 | 104%
FC(F)Oc1cccc2cccnc12 | 101%
Nc1cccc2c1C(=O)c1ccc(Cl)cc1C2=O | 100%
COc1ccc(N/C(C)=C/C(=O)c2ccccc2)cc1 | 104%
COc1cccc2c(Cl)c(CCCl)c(C)nc12 | 104%
CC(=O)Nc1ccc(-c2nc3cc(Cl)ccc3o2)cc1 | 104%
Cc1ccc(-c2cc(C(F)F)nc(S(C)(=O)=O)n2)cc1 | 114%
CCc1c(C)nc2c(OC)cccc2c1Cl | 104%
OCCNc1ncnc2ccc(Br)cc12 | 98.6%
CNc1cccc2c1C(=O)c1ccccc1C2=O | 107%
O=C(Nc1ccccc1Cl)ON=C1c2ccccc2-c2ccccc21 | 108%
CCN(CC)C(=O)Oc1cc(=O)n(C)c2ccccc12 | 101%
Cc1cccc(Nc2cc(=O)[nH]c(=O)[nH]2)c1 | 106%
O=C(Nc1ccccc1)ON=C1c2ccccc2-c2ccccc21 | 106%
Cn1c(=O)c2c(n3cnnc13)-c1ccccc1CC21CCCC1 | 101%
COc1ccc(OC)c(Nc2nc(NCCC(C)C)nc(N)c2[N+](=O)[O-])c1 | 103%
Nc1c(C(=O)O)ccc2c1C(=O)c1ccccc1C2=O | 115%
COC(=O)COc1c(Cl)cc(Cl)c2ccc(C)nc12 | 107%
CCCOCc1ccc(O)c2ncccc12 | 104%

Structure (SMILES) | GFP response vs DMSO
CCN(CC)c1ncnc2ccc(Br)cc12 | 101%
C/C(=C\C(=O)c1ccc(Cl)cc1)Nc1ccc(Br)cc1 | 101%
Nc1nc(NCCOCCO)nc(Nc2cccc(F)c2)c1[N+](=O)[O-] | 104%
COc1ccccc1-c1cc(C(F)(F)F)nc(S(C)(=O)=O)n1 | 128%
COc1ccccc1Nc1nc(NCCC(C)C)nc(N)c1[N+](=O)[O-] | 100%
OCc1ccnc2c(O)cccc12 | 101%
COc1ccccc1-c1cc(C(F)(F)F)nc(S(=O)(=O)CCCC(=O)O)n1 | 112%
Cc1ccc(C(=O)/C=C/Nc2cccc(O)c2)cc1 | 117%
Nn1cnc2c(c1=O)C1(CCCCC1)Cc1ccccc1-2 | 97.2%
Cc1cccc(Nc2cc(=O)[nH]c(=O)[nH]2)c1C | 101%
CCOC(=O)CS(=O)(=O)c1nc(-c2ccccc2)cc(C(F)(F)F)n1 | 182% (active)
COc1cccc(N/C=C/C(=O)c2ccc(C)cc2)c1 | 115%
Brc1ccc2ncnc(NCc3ccccc3)c2c1 | 107%
CN(C)CCCNc1cc(O)c2ncccc2c1 | 110%
Cc1cccc(C)c1Nc1ncnc(N)c1[N+](=O)[O-] | 101%
CCC(C)Nc1nc(N)c([N+](=O)[O-])c(Nc2ccccc2OC)n1 (centres undefined) | 97.2%
Oc1c(Cl)cc(Cl)c2cccnc12 | 188% (active)
COc1cc(=O)n(C)c2c(O)cccc12 | 101%
Nc1[nH]c(=O)nc(Nc2ccccc2)c1N=O | 104%
